Screening results: PubChem BioAssay, several laboratories
T cell HTS = T cell immune modulators affecting CD8 T cell-vesicle binding. 2C CD8+ T cell-vesicle binding, flow cytometry; hits give low values. response (vesicle binding), % at 7 µM. hit rate 0.068% among 330,000;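 active means response, share of CD8 T cells binding vesicles, and their 90th percentile fluorescence all below set limits, cut at about 80% in these data, passing the limit was not always enough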;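 further: values below 100% mean blocked vesicle binding to the CD8+ T cells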
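Also added: QL9-peptide-loaded Drosophila micro-vesicles bearing Ld, ICAM-1 and B7-1; Test system: purified 2C TCR transgenic mouse naive CD8+ T cells; Measured by: cytometric PE anti-B7-1 and Alexa647 anti-CD8 signals after 1% paraformaldehyde fixation; Timing: binding step 1.5 h, 37 °C, antibody labelling 20 min, ice.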
JMJD2C inh = inhibitors of human GASC-1 (JMJD2C) demethylase. inhibition, % at 2.35 µM. hit rate 0.069% among 330,000. GST-JMJD2C(1-420) H3K9me3 demethylation, DELFIA europium;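 active means more than half of a compound's replicate wells show inhibition beyond 50%, single wells judged on their own value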;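 further: signal counts dimethyl H3K9 product captured on neutravidin plate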
Target sequence (Q9H3R0 1-420 limits assumed): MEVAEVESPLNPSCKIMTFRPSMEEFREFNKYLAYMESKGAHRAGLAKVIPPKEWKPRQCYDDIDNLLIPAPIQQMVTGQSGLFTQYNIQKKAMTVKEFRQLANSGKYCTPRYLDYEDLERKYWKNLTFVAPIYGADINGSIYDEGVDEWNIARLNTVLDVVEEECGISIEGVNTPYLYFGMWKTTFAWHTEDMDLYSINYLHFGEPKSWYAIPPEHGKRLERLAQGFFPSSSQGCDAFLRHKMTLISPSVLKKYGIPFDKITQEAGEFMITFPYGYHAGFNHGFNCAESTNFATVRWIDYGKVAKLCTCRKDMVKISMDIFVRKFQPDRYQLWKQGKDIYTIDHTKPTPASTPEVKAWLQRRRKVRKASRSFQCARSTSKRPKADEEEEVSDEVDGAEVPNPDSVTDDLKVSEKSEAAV
GRIN3A LBD mod = modulates the human NR3A ligand-binding domain | NR3A LBD differential scanning fluorimetry, Tm shift; 0% = protein alone, 100% = glycine-bound protein | Tm shift relative to glycine control, % at 25 µM | hit rate 2.5% among 340,000;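 active means melting temperature shift of at least 10% of the positive control shift, at one fixed dose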
Rtt109 Vps75 = C. albicans Rtt109 histone acetyltransferase inhibition; Q5AAJ8; purified Rtt109/Vps75, ThioGlo CoA-SH fluorescence, 4 h; inhibition, % at 34.9 µM; hit rate 0.16% among 330,000;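 active means inhibition of at least 50% in every replicate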
Large screens that a line does not name were inactive. This is a sample that favours compounds with a hit; in the whole collection about 2.8% have one here.

COC(=O)c1cc2c(n1S(=O)(=O)c1ccc(C)cc1)C(=O)C(=O)c1[nH]cc(C(=O)OCc3ccccc3)c1-2	none (no result: T cell HTS, JMJD2C inh)
Cc1ccc2oc(=O)c3cnn(CC(=O)NCCC(C)C)c3c2c1	GRIN3A LBD mod 13
O=C(N/C(=C/c1cccc([N+](=O)[O-])c1)C(=O)N1CCCCCC1)c1cccs1	GRIN3A LBD mod 15
COc1cc([C@@H]2c3cc4c(cc3[C@@H](O)[C@H]3COC(=O)[C@H]23)OCO4)cc(OC)c1O[Si](C)(C)C(C)(C)C	GRIN3A LBD mod 11.4
COc1ccc(/C=N/NC(=O)c2ccc3nc[nH]c3c2)cc1	GRIN3A LBD mod 15 (no result: Rtt109 Vps75)
COc1cc2c(cc1NC(=O)c1ccc3c(c1)OCO3)oc1ccccc12	GRIN3A LBD mod 26.2
COc1ccccc1N(C(=O)c1ccco1)C(C(=O)NC1CCCCC1)c1cc(OC)c(OC)c(OC)c1 (stereo not given)	none
O=C(NC(NC(=S)Nc1cc(Cl)ccc1Cl)C(Cl)(Cl)Cl)c1ccco1 (stereo not given)	GRIN3A LBD mod 14
O=C(Nc1ccc(S(=O)(=O)N2CCCc3ccccc32)cc1)C1CCCO1 (stereo not given)	GRIN3A LBD mod 11
COc1ccc(C2C(C(C)=O)=C(C)Nc3ncnn32)cc1 (stereo not given)	none
O=[N+]([O-])c1ccc(Nc2ccccc2F)nc1	GRIN3A LBD mod 27
CN(c1ccccc1)S(=O)(=O)c1ccc(NC(=O)CC(=O)c2ccccc2)cc1	GRIN3A LBD mod 16 (no result: T cell HTS, JMJD2C inh)
O=C(O)CN1C(=O)/C(=C\c2ccccc2OCc2ccc(Cl)cc2)SC1=S	none
COc1ccccc1NC(=S)N(Cc1ccccc1)Cc1cccnc1	none
O=[N+]([O-])c1cccc(-n2cc3ccc([N+](=O)[O-])cc3n2)c1	GRIN3A LBD mod 14 (no result: T cell HTS)
CCOc1ccc(Nc2ccc(C(=O)O)cc2[N+](=O)[O-])cc1	none
C[C@@H](NCCCn1ccc(NC(=O)OCc2ccccc2)nc1=O)c1cccc2ccccc12	none (no result: T cell HTS, JMJD2C inh)
C#CCOCCOCCOCCNc1nc(N2CCN(C(=O)[C@H](CCCCN)n3cc([C@@H](N)CC(N)=O)nn3)CC2)nc(N2CCN(C(=O)[C@H](CCCCN)n3cc([C@@H](N)CC(N)=O)nn3)CC2)n1	none (no result: JMJD2C inh)
Cn1c(N)c(C(=O)COC(=O)/C=C/c2ccc(Cl)c(Cl)c2)c(=O)n(C)c1=O	GRIN3A LBD mod 17
COCCCNc1nc(-c2ccc(Cl)cc2)nc2ccccc12	GRIN3A LBD mod 12
COc1cc(OC)c2ccc(=O)oc2c1C(CCN1CCOCC1)c1ccc2c(c1)OCO2 (stereo not given)	GRIN3A LBD mod 15.4 (no result: T cell HTS, JMJD2C inh)
O=C(Nc1ccccc1)Nc1nnc(-c2ccccc2)s1	none
O=S(=O)(NCC(Nc1ccc(Cl)cc1)c1ccccc1)c1ccc(Cl)cc1 (stereo not given)	GRIN3A LBD mod 27.6
O=C(CCCC(=O)Nc1ccc(Br)cc1)N/N=C/c1ccccc1	GRIN3A LBD mod 10
COc1cccc2sc(NC(=O)c3ccc(Br)s3)nc12	GRIN3A LBD mod 11
Cc1ccc(C)c(NC(=O)CN2C(=O)COc3ccc(S(=O)(=O)N4CCCC4)cc32)c1	GRIN3A LBD mod 10
COc1ccc(C(=O)NNC(=O)C23CC4CC(CC(C4)C2)C3)cc1OC	none
C#CCOCCOCCOCCNc1nc(N2CCN(C(=O)[C@H]([C@@H](C)CC)n3cc([C@@H](N)CC(C)C)nn3)CC2)nc(N2CCN(C(=O)[C@H](CCCCN)n3cc([C@@H](N)C(C)CC)nn3)CC2)n1 (stereo not given in full)	none
O=C(Nc1ccc(O)cc1)c1ccc(NC(=O)c2cccs2)cc1	GRIN3A LBD mod 27.9
CCC(=O)Nc1ccc2c(c1)Cc1cc([N+](=O)[O-])ccc1-2	none (no result: T cell HTS, JMJD2C inh)
COc1ccc(-c2coc3cc(OC)cc(O)c3c2=O)cc1	none
CCN(CC)CCCN1CC(O)=C(c2nc3ccccc3s2)C1=N	GRIN3A LBD mod 18
CCOc1cc(C(=O)N=c2sccn2C)cc(Br)c1OC	none
O=C(O)CS(=O)(=O)c1ccc(Oc2ccc(S(=O)(=O)CC(=O)O)cc2)cc1	GRIN3A LBD mod 11 (no result: Rtt109 Vps75)
Cc1cc(S(=O)(=O)NCc2ccccc2)ccc1OCC(=O)NCc1ccccn1	none
COc1ccc(NC(=O)c2csc(C)c2)cc1OC	none
COc1ccc(CNC(=O)CN2C(=O)COc3ccc(S(=O)(=O)N4CCOCC4)cc32)cc1	none
CCn1c(SCC(=O)Nc2cc(C)on2)nc2c(c1=O)SCC2	none
CCCCn1c(N)c(N(CCOC)C(=O)C2CC(=O)N(Cc3ccco3)C2)c(=O)[nH]c1=O (stereo not given)	none
COc1cc(CNCCO)ccc1OCCc1ccccc1	none
Oc1ccc(/C=N/Nc2ccccc2)cc1	none
Fc1cccc2sc(Nc3nc4cc5c(cc4s3)OCO5)nc12	none
c1ccc(CNc2nc(-c3cccnc3)nc3ccccc23)cc1	none
O=C(CSc1ccc(-c2nc3ccccc3[nH]2)cn1)Nc1ccc(S(=O)(=O)NC2CC2)cc1	GRIN3A LBD mod 21
N=C1C(c2nc3ccccc3s2)=C(O)CN1Cc1ccccc1	none
CCOC(=O)c1nc(Nc2ccccc2)c2ccccc2n1	none
CC(=O)c1cccc(NC(=O)c2cc(=O)[nH]c3ccccc23)c1	none
O=C(COc1ccccc1Br)N1CCN(C(=O)c2ccco2)CC1	none
O=C1N[C@@H](Cc2ccccc2)C(=O)N2[C@H]1C[C@]1(Br)c3ccccc3N(S(=O)(=O)c3ccc(F)cc3)[C@H]21	none (no result: T cell HTS)
O=C(NCCN1CCCC1)C1CC(=O)N(C2CCCCC2)C1 (stereo not given)	GRIN3A LBD mod 19.5
CCOC(=O)c1cnn(-c2ccc(NS(=O)(=O)c3ccc(Cl)cc3)cc2)c1C(F)(F)F	GRIN3A LBD mod 16
c1ccc2cc(N3CCCCC3)ccc2c1	none (no result: T cell HTS, JMJD2C inh)
Cc1ccc(NC(=O)CCCSc2nc3ccccc3[nH]2)cc1	none
O=C(Nc1cccc(F)c1)Nc1cnccn1	GRIN3A LBD mod 21
CS(=O)(=O)c1ccc(C(=O)OCC(=O)NC(=O)C2COc3ccccc3O2)cc1[N+](=O)[O-] (stereo not given)	none
CCN(CC)S(=O)(=O)c1cccc(C(=O)Nc2cc3oc4ccccc4c3cc2OC)c1	GRIN3A LBD mod 22
COc1ccc(-c2ccc3c(c2)[C@@H]2C[C@H](N(C)C(=O)Nc4ccccc4)[C@H]([C@H](C)O)C(=O)N2CC3)cc1	none (no result: T cell HTS, JMJD2C inh)
Cc1nc2ccc(NC(=O)c3ccc(Cl)s3)cc2s1	GRIN3A LBD mod 27
Cc1ccc(-c2nn(-c3ccccc3)cc2/C=N/NS(=O)(=O)c2ccccc2)cc1	GRIN3A LBD mod 24
COc1ccc(/C=C/C(=O)Oc2ccc(/C=N\NC(=O)c3ccc(F)cc3)cc2)cc1	GRIN3A LBD mod 15
CC(C)(C)c1ccc(OCC(O)CN2CCc3ccccc3C2)cc1 (stereo not given)	none (no result: Rtt109 Vps75)
COc1cc(/C=C2\OC(=O)c3c(OC)cccc32)ccc1O	GRIN3A LBD mod 16.9
c1ccc(CNc2nc(-c3ccccn3)nc3ccccc23)cc1	none
O=C(CCCl)N1CCN(c2nc(-c3ccccc3)cs2)CC1	none
